Results from ChEMBL document CHEMBL2057154, “Discovery and optimization of novel purines as potent and selective CB2 agonists” (Bioorg Med Chem Lett, 2012).
In brackets after ≈: the same amount, converted by molar mass. Activity calls are given as the source filed them. The rule behind the calls is not given here.

Tests used:
Rattus norvegicus [1] = experiment: Analgesic activity in monoiodoacetic acid rat model of osteoarthritic pain assessed as decrease in pain at 3 mg/kg, po measured after 29 days relative to control; format: functional, organism-based; set-up: dose 3 mg/kg
Cannabinoid receptor 2 [2] = target: T1, Cannabinoid receptor 2 (Homo sapiens, UniProt P34972); experiment: Agonist activity at human CB2 receptor expressed in CHO cells assessed as [35S]-GTPgammaS binding preincubated for 25 mins measured after 30 mins by scintillation proximity assay; format: functional, cell-based
Cannabinoid receptor 2 [3] = target: T1, Cannabinoid receptor 2; experiment: Agonist activity at human CB2 receptor expressed in CHO cells assessed as [35S]-GTPgammaS binding preincubated for 25 mins measured after 30 mins by scintillation proximity assay relative to control; format: functional, cell-based
Cannabinoid receptor 1 [4] = target: T2, Cannabinoid receptor 1 (Homo sapiens, UniProt P21554); experiment: Agonist activity at human CB1 receptor expressed in CHO cells assessed as [35S]-GTPgammaS binding preincubated for 25 mins measured after 30 mins by scintillation proximity assay; format: functional, cell-based
[5] = Drug metabolism in dog liver microsomes at 4 uM after 30 mins by LC-ESI/MS analysis; format: ADME, Canis lupus familiaris, Microsome; conditions: read-out: Drug metabolism
[6] = Drug metabolism in rat liver microsomes at 4 uM after 30 mins by LC-ESI/MS analysis; format: ADME, Microsome; conditions: read-out: Drug metabolism
[7] = Drug metabolism in human liver microsomes at 4 uM after 30 mins by LC-ESI/MS analysis; format: ADME, Microsome; conditions: read-out: Drug metabolism
[8] = Solubility of the compound in simulated gastrointestinal fluid at pH 6.8; format: physicochemical
How it was run: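 Solubility determined in simulated GI fluid at pH 6.8.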

Homo sapiens [9] = organism: Homo sapiens; experiment: Selectivity ratio of EC50 for human CB1 receptor to EC50 for human CB2 receptor
Cannabinoid receptor 1 [10] = target: T2, Cannabinoid receptor 1; experiment: Agonist activity at human CB1 receptor expressed in CHO cells assessed as [35S]-GTPgammaS binding preincubated for 25 mins measured after 30 mins by scintillation proximity assay relative to control; format: functional, cell-based
[11] = Ratio of drug uptake in brain to plasma of Sprague-Dawley rat; format: ADME; conditions: read-out: BPR
[12] = Aqueous solubility of the compound at pH 7; format: physicochemical; conditions: buffer
cytochrome P450 = cytochrome P450 (Homo sapiens, UniProt P04798+P05177+P05181+P08684+P10632+P10635+P11509+P11712+P13584+P20813+P20815+P20853+P24462+P24903+P33260+P33261+P51589+P78329+P98187+Q02928+Q08477+Q16678+Q16696+Q5TCH4+Q6VVX0+Q7Z449+Q8TAV3+Q96SQ9+Q9HB55); experiment: Inhibition of cytochrome P450; format: ADME
Homo sapiens [13] = organism: Homo sapiens; experiment: (§1) Binding affinity to 5HT1
[14] = Lipophilicity, log P of the compound; format: physicochemical; conditions: octanol/water
[15] = Dissociation constant, pKa of the compound; format: physicochemical
Rattus norvegicus [16] = experiment: Analgesic activity in monoiodoacetic acid rat model of osteoarthritic pain assessed as decrease in pain at 10 mg/kg, po pretreated with CB2 antagonist SR144528 at 3 mg/kg, ip administered 30 mins prior to compound treatment; format: functional, organism-based
How it was run: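 SR-144528 given at 3 mg/kg ip 30 min before the oral test dose (10 mg/kg) in the rodent monoiodoacetic acid osteoarthritic knee pain model.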

Rattus norvegicus [17] = experiment: Analgesic activity in monoiodoacetic acid rat model of osteoarthritic pain assessed as decrease in pain at 10 mg/kg, po measured after 29 days relative to control; format: functional, organism-based; set-up: dose 10 mg/kg
Rattus norvegicus [18] = experiment: Hepatic clearance in Sprague-Dawley rat at 1 mg/kg, iv; format: ADME, organism-based, Liver; set-up: dose 1 mg/kg, route intravenous; conditions: in vivo
How it was run: (§2)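 Male Sprague–Dawley rats dosed 1 mg/kg iv and 1 mg/kg po; plasma pharmacokinetic parameters derived from the iv and oral arms.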

[19] = Volume of distribution in Sprague-Dawley rat at 1 mg/kg, iv; format: ADME, organism-based; set-up: dose 1 mg/kg, route intravenous; conditions: in vivo; how it was run: as §2
[20] = Oral bioavailability in Sprague-Dawley rat at 1 mg/kg; format: ADME, organism-based; conditions: in vivo; how it was run: as §2
Cytochrome P450 2D6 = Cytochrome P450 2D6 (Homo sapiens, UniProt P10635); experiment: Inhibition of CYP2D6; format: ADME
[21] = as §1; set-up: species or system Homo sapiens
[22] = target: Voltage-gated inwardly rectifying potassium channel KCNH2 (Homo sapiens, UniProt Q12809); experiment: Displacement of [3H]dofetilide from human Erg expressed in human HEK293 cells; format: cell-based
How it was run: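 hERG affinity measured by [3H]-dofetilide displacement from hERG channels stably expressed in HEK293 cells.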

Cannabinoid receptor 2 [23] = target: T3, Cannabinoid receptor 2 (Rattus norvegicus, UniProt Q9QZN9); experiment: Displacement of [3H]-CP-55,940 from rat CB2 receptor expressed in CHO cells; format: cell-based
T3 sequence (Q9QZN9 whole entry): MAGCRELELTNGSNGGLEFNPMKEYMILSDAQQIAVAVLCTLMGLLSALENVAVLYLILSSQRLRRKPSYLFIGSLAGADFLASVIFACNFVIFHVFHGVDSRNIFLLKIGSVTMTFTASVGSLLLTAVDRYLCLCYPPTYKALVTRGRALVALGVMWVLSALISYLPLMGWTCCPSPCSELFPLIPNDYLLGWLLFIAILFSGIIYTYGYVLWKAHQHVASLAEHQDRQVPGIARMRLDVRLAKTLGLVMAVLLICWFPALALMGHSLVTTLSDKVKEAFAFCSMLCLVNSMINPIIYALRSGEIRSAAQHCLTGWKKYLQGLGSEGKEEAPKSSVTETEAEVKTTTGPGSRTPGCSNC

Cannabinoid receptor 2 [24] = target: T1, Cannabinoid receptor 2; experiment: Displacement of [3H]-CP-55,940 from human CB2 receptor expressed in CHO cells; format: cell-based
Rattus norvegicus [25] = experiment: Induction of hypothermia in monoiodoacetic acid rat model of osteoarthritic pain at 0.5 mg/kg, ip; format: organism-based; set-up: dose 0.5 mg/kg, route intraperitoneal; conditions: in vivo
How it was run: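 Rats given the non-selective cannabinoid agonist (positive control) at 0.5 mg/kg ip. Body temperature drop was the read-out, used as an in vivo marker of central CB1 receptor activation.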

T2 sequence (P21554 whole entry): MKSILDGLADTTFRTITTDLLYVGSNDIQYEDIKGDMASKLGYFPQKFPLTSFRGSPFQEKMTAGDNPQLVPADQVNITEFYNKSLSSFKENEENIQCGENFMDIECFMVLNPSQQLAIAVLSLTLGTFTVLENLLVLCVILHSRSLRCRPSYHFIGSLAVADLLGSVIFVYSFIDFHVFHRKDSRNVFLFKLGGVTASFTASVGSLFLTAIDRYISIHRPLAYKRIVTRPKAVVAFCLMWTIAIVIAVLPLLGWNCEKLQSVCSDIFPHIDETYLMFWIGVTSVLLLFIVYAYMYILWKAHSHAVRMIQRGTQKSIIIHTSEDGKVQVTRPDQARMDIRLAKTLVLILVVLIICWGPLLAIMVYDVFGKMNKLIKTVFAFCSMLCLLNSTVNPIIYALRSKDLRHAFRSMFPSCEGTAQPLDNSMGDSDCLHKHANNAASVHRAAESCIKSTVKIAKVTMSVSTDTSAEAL
T1 sequence (P34972 whole entry): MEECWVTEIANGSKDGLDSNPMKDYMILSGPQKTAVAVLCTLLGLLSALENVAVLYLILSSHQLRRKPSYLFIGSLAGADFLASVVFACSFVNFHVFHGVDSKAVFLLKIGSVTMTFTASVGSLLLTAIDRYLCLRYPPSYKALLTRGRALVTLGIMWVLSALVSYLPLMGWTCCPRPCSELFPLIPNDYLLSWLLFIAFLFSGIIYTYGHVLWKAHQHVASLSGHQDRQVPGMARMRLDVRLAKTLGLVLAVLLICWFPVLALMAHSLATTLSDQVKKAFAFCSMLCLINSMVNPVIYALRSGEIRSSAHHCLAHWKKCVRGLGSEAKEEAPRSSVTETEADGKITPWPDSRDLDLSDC
Chain of Cytochrome P450 2D6 (P10635 whole entry): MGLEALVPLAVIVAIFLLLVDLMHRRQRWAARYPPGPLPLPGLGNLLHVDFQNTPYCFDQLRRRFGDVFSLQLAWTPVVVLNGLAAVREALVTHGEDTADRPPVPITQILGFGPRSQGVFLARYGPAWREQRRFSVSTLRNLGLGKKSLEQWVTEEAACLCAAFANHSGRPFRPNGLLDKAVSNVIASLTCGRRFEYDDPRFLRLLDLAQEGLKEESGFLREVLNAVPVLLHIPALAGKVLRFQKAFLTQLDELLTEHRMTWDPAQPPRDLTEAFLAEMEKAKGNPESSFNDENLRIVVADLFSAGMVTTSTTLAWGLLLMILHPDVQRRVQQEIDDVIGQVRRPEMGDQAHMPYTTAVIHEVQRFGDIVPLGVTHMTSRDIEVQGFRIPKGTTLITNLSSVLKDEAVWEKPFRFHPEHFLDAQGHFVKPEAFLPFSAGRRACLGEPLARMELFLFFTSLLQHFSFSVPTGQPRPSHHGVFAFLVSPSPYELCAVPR
Chain of Voltage-gated inwardly rectifying potassium channel KCNH2 (Q12809 whole entry): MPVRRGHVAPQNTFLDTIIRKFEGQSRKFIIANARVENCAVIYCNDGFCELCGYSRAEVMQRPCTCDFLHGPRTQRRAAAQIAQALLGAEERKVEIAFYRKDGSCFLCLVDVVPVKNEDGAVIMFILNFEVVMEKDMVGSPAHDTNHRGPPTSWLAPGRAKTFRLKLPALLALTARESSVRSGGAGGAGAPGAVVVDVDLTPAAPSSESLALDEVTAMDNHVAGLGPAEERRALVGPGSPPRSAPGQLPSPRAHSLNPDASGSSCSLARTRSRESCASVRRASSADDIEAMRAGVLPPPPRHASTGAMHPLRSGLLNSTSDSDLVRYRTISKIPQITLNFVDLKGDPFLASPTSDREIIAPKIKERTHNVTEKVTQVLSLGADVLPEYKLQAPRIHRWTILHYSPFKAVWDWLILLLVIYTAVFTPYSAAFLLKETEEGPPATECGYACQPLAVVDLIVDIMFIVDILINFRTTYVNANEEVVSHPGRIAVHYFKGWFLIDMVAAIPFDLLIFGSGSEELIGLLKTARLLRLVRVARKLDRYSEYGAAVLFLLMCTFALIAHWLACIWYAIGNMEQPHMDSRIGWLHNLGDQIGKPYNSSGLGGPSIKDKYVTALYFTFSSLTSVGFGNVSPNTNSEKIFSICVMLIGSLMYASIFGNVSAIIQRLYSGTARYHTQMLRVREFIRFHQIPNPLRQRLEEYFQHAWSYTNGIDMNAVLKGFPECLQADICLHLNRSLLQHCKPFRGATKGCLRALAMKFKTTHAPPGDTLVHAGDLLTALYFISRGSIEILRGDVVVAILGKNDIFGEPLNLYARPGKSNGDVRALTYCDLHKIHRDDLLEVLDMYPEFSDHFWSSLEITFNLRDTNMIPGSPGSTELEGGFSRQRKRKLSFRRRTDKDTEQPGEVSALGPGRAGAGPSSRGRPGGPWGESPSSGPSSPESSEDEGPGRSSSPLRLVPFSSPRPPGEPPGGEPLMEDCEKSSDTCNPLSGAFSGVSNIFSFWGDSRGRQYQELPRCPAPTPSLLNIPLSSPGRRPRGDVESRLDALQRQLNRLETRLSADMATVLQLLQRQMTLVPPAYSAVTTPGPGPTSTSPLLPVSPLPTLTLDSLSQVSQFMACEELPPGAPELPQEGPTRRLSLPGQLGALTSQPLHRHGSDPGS

| Structure (SMILES) | EC50 (Cannabinoid receptor 2 [2]) [nM] | Efficacy (Cannabinoid receptor 2 [3]) [%] | EC50 (Cannabinoid receptor 1 [4]) [nM] | metabolised at 0.5 h, 4 µM [5] [%] | metabolised at 0.5 h, 4 µM [6] [%] | metabolised at 0.5 h, 4 µM [7] [%] | Ratio EC50 (Homo sapiens [9]) | also measured |
| --- | --- | --- | --- | --- | --- | --- | --- | --- |
| O=C(O)Cc1ccccc1Nc1c(Cl)cccc1Cl | – | – | – | – | – | – | – | Activity (Rattus norvegicus [1]): Active |
| CC(=O)N1CCN(c2nc(C)nc3sc(-c4ccccc4)cc23)CC1 | 184 | 95.4 | > 100000 | 62 | 28 | 25 | > 543 | solubility [8]: 41 µM (≈ 14.5 µg/mL) |
| Cc1nc(N2CCN(C)CC2)c2cc(-c3ccccc3)sc2n1 | 44.4 | 90.6 | 5910 | 97 | 95 | 56 | 133 | Efficacy (Cannabinoid receptor 1 [10]): 70.9% |
| CCN1CCN(c2nc(C)nc3c2nc(-c2ccccc2Cl)n3C)CC1 | – | – | – | – | – | – | – | Kp [11]: 1; solubility [12]: > 2000 µg/mL; IC50 (cytochrome P450): > 10000 nM; Activity (Homo sapiens [13]): Active; logP [14]: 3.1 |
| CCN1CCN(c2nc(C)nc3sc(-c4ccccc4)cc23)CC1 | 24.8 | 84.5 | 2600 | 97 | 94 | 73 | 104 | Efficacy (Cannabinoid receptor 1 [10]): 73.6%; pKa [15]: 7.5; Activity (Rattus norvegicus [16]): inactive; Activity (Rattus norvegicus [17]): Active; CLH (Rattus norvegicus [18]): 90 mL/min/kg; Vd [19]: 10 L/kg; bioavailability [20]: 91%; IC50 (Cytochrome P450 2D6): 3000 nM; Ki [21]: 1000 nM; IC50 [22]: > 10000 nM; Ki (Cannabinoid receptor 2 [23]): 16 nM; solubility [8]: > 200 µM; Ki (Cannabinoid receptor 2 [24]): 82 nM; logP [14]: 3.7 |
| Cc1nc(N2CCC(C)CC2)c2cc(-c3ccccc3)sc2n1 | 199 | 85.3 | > 100000 | 75 | 93 | 49 | > 502 | – |
| CCCCCCC(C)(C)c1ccc([C@@H]2C[C@H](O)CC[C@H]2CCCO)c(O)c1 [CP-55940] | – | – | – | – | – | – | – | Activity (Rattus norvegicus [25]): Toxic |
| COC(=O)NCCn1c(-c2ccccc2Cl)nc2c(N3CCN(C)CC3)nc(C)nc21 | 47.5 | 79.5 | > 100000 | 62 | 25 | 14 | > 2110 | – |
